Where “and” joins values, the source holds several entries; their conditions need not be identical. Identical values can stand only once.
How the values were obtained:
[1] = target: human recombinant STAT3 SH2 protein (Homo sapiens, UniProt P40763); experiment: Fluorescence polarization; type: binding; details: for times less potent than SI-109 in binding to STAT3: ratio of binding affinities vs SI-109
STAT3 protein [2] = target: STAT3 protein (Mus musculus, UniProt P42227); experiment: Pharmacodynamics in native mouse spleen tissue; type: in vivo; details: single intravenous dose, 25 mg/kg, CD-1 mice
Sequence of STAT3 protein (Mus musculus, UniProt P42227) (P42227 whole entry): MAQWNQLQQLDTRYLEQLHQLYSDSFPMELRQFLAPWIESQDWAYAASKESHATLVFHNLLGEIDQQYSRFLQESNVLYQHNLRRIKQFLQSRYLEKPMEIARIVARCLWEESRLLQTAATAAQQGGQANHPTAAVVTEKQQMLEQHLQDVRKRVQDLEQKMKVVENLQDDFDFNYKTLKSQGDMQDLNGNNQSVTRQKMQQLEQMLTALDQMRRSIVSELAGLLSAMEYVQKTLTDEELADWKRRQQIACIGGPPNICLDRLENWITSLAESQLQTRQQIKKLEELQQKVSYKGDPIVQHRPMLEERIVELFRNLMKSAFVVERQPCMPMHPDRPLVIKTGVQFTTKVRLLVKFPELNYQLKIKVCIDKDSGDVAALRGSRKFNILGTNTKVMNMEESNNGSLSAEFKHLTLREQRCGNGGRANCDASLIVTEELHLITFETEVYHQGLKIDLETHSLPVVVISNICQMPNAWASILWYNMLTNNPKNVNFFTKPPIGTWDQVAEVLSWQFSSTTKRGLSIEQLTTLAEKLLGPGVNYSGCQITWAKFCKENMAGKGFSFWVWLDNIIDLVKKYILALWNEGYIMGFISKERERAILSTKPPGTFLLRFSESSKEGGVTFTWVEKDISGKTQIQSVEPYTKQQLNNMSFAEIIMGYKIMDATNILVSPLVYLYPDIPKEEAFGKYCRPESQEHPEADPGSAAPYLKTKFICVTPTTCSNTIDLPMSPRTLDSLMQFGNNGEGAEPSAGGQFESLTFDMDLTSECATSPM
Method in brief: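 Female CD-1 mice received a single intravenous dose of test compound or vehicle (10% PEG400 + 90% PBS). Mice were euthanized at set time points and spleens harvested. Native spleen lysates were immunoblotted for STAT3.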

STAT3 protein [3] = target: T1, STAT3 protein (Homo sapiens, UniProt P40763); experiment: Western blotting of STAT3 degradation in Molm-16 cells; type: cell-based; details: for times less potent than SD-36 in STAT3 degradation: Molm-16 cells, ratio of DC50
T1 sequence (P40763 whole entry): as the sequence (P42227 whole entry) above, with D760E counted along it

STAT3 protein [4] = target: T1, STAT3 protein; experiment: Western blotting of STAT3 degradation in SU-DHL-1 cells; type: cell-based; details: for reducing the levels of STAT3 and pSTAT3^Y705 proteins: SU-DHL-1, up to 5 μM; for times less potent than SD-36 in STAT3 degradation: SU-DHL-1 cells, ratio of DC50
Molm-16 cell line = experiment: Cell growth assay; type: cell-based; details: Molm-16

Sequence of human recombinant STAT3 SH2 protein (P40763 127-688): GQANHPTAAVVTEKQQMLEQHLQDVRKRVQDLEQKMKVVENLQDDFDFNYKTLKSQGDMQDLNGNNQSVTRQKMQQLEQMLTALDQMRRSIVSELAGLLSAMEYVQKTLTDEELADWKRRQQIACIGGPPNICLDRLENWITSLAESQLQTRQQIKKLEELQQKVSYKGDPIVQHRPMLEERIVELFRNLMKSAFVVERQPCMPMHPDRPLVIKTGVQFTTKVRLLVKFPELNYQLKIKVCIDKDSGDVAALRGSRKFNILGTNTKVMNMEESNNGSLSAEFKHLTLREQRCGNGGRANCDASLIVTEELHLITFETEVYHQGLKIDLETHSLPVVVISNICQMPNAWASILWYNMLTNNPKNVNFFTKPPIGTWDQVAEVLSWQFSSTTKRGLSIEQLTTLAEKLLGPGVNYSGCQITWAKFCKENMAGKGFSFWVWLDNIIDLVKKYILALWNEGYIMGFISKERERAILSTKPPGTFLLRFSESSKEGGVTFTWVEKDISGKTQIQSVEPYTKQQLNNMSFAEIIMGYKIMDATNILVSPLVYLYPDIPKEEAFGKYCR

NC(=O)CC[C@H](NC(=O)[C@@H]1CC[C@@H]2CCCC[C@H](NC(=O)c3cc4cc(CP(=O)(O)O)ccc4[nH]3)C(=O)N21)C(=O)NCc1ccccc1 [Compound 3, (2-((3S,6S)-3-((S)-5-Amino-1-(benzylamino)-1,5-dioxopentan-2-ylcarbamoyl)-5-oxodecahydropyrrolo[1,2-a]azocin-6-ylcarbamoyl)-1H-indol-5-yl)methylphosphonic Acid]
times weaker than 2 in binding to STAT3 ([1]; ratio of Ki vs compound 2): 30 times

NC(=O)CC[C@H](NC(=O)[C@@H]1CC[C@@H]2CCCC[C@H](NC(=O)c3cc4cc(C(F)(F)P(=O)(O)O)ccc4[nH]3)C(=O)N21)C(=O)NCc1ccccc1 [Compound 4, (2-((3S,6S)-3-((S)-5-Amino-1-(benzylamino)-1,5-dioxopentan-2-ylcarbamoyl)-5-oxodecahydropyrrolo[1,2-a]azocin-6-ylcarbamoyl)-1H-indol-5-yl)difluoromethylphosphonic Acid]
times more potent than 3 in binding to STAT3 ([1]; ratio of Ki vs compound 3): > 100 times

CC(=O)N1CC[C@H]2CC[C@@H](C(=O)N[C@@H](CCC(N)=O)C(=O)NC(c3ccccc3)c3ccccc3)N2C(=O)[C@@H](NC(=O)c2cc3cc(OP(=O)(O)O)ccc3[nH]2)C1 [Compound 9, 2-(((5S,8S,10aR)-3-Acetyl-8-(((S)-5-amino-1-(benzhydrylamino)-1,5-dioxopentan-2-yl)carbamoyl)-6-oxodecahydropyrrolo[1,2-a][1,5]diazocin-5-yl)carbamoyl)-1H-indol-5-yl Dihydrogen Phosphate]
times less potent than SI-109 in binding to STAT3 [1]: 2 times

CC(=O)N1CC[C@H]2CC[C@@H](C(=O)N[C@@H](CCC(N)=O)C(=O)NC(c3ccccc3)c3ccccc3)N2C(=O)[C@@H](NC(=O)c2cc3cc(CP(=O)(O)O)ccc3[nH]2)C1 [Compound 10, ((2-(((5S,8S,10aR)-3-Acetyl-8-(((S)-5-amino-1-(benzhydrylamino)-1,5-dioxopentan-2-yl)carbamoyl)-6-oxodecahydropyrrolo[1,2-a][1,5]diazocin-5-yl)carbamoyl)-1 H-indol-5-yl)methyl)phosphonic Acid]
times less potent than SI-109 in binding to STAT3 [1]: 14 times

CC(=O)N1CC[C@H]2CC[C@@H](C(=O)N[C@@H](CCC(N)=O)C(=O)NC(c3ccccc3)c3ccccc3)N2C(=O)[C@@H](NC(=O)/C=C(\C)c2ccc(C(F)(F)P(=O)(O)O)cc2)C1 [Compound 11, ((4-((E)-4-(((5S,8S,10aR)-3-Acetyl-8-(((S)-5-amino-1-(benzhydrylamino)-1,5-dioxopentan-2-yl)carbamoyl)-6-oxodecahydropyrrolo[1,2-a][1,5]diazocin-5-yl)amino)-4-oxobut-2-en-2-yl)phenyl)difluoromethyl)phosphonic Acid]
times less potent than SI-109 in binding to STAT3 [1]: > 10 times

NC(=O)CC[C@H](NC(=O)[C@@H]1CC[C@@H]2CCN(C(=O)NCCCCC#Cc3cccc4c3CN(C3CCC(=O)NC3=O)C4=O)C[C@H](NC(=O)c3cc4cc(C(F)(F)P(=O)(O)O)ccc4[nH]3)C(=O)N21)C(=O)NC(c1ccccc1)c1ccccc1 (stereo partly drawn) [Compound 19, ((2-(((5S,8S,10aR)-8-(((S)-5-Amino-1-(benzhydrylamino)-1,5-dioxopentan-2-yl)carbamoyl)-3-((6-(2-(2,6-dioxopiperidin-3-yl)-1-oxoisoindolin-4-yl)hex-5-yn-1-yl)carbamoyl)-6-oxodecahydropyrrolo[1,2-a][1,5]diazocin-5-yl)carbamoyl)-1H-indol-5-yl)difluoromethyl)phosphonic Acid]
persistence of STAT3 reduction in spleen (STAT3 protein [2]): more than 48 h | reducing STAT3 protein in native mouse spleen tissue (STAT3 protein [2]): very effective

NC(=O)CC[C@H](NC(=O)[C@@H]1CC[C@@H]2CCN(C(=O)CCCCCC#Cc3cccc4c3C(=O)N(C3CCC(=O)NC3=O)C4=O)C[C@H](NC(=O)c3cc4cc(C(F)(F)P(=O)(O)O)ccc4[nH]3)C(=O)N21)C(=O)NC(c1ccccc1)c1ccccc1 (stereo partly drawn) [Compound 27, ((2-(((5S,8S,10aR)-8-(((S)-5-Amino-1-(benzhydrylamino)-1,5-dioxopentan-2-yl)carbamoyl)-3-(8-(2-(2,6-dioxopiperidin-3-yl)-1,3-dioxoisoindolin-4-yl)oct-7-ynoyl)-6-oxodecahydropyrrolo[1,2-a][1,5]diazocin-5-yl)carbamoyl)-1H-indol-5-yl)difluoromethyl)phosphonic Acid]
times less potent than SD-36 in STAT3 degradation (STAT3 protein [3]): > 50 times | reducing the levels of STAT3 and pSTAT3^Y705 proteins (STAT3 protein [4]): ineffective

NC(=O)CC[C@H](NC(=O)[C@@H]1CC[C@@H]2CCN(C(=O)CCCCCC#Cc3cccc4c3CN(C3CCC(=O)NC3=O)C4=O)C[C@H](NC(=O)c3cc4cc(C(F)(F)P(=O)(O)O)ccc4[nH]3)C(=O)N21)C(=O)NCc1ccccc1 (stereo partly drawn) [Compound 30, ((2-(((5S,8S,10aR)-8-(((S)-5-Amino-1-(benzylamino)-1,5-dioxopentan-2-yl)carbamoyl)-3-(8-(2-(2,6-dioxopiperidin-3-yl)-1-oxoisoindolin-4-yl)oct-7-ynoyl)-6-oxodecahydropyrrolo-[1,2-a][1,5]diazocin-5-yl)carbamoyl) −1H-indol-5-yl)difluoromethyl)phosphonic Acid]
times less potent than SD-36 in STAT3 degradation (STAT3 protein [3]): 4 times | times less potent than SD-36 in STAT3 degradation (STAT3 protein [4]): 2 times

CNC(=O)[C@H](CCC(N)=O)NC(=O)[C@@H]1CC[C@@H]2CCN(C(=O)CCCCCC#Cc3cccc4c3CN(C3CCC(=O)NC3=O)C4=O)C[C@H](NC(=O)c3cc4cc(C(F)(F)P(=O)(O)O)ccc4[nH]3)C(=O)N21 (stereo partly drawn) [Compound 31, ((2-(((5S,8S,10aR)-8-(((S)-5-Amino-1-(methylamino)-1,5-dioxopentan-2-yl)carbamoyl)-3-(8-(2-(2,6-dioxopiperidin-3-yl)-1-oxoisoindolin-4-yl)oct-7-ynoyl)-6-oxodecahydropyrrolo-[1,2-a][1,5]diazocin-5-yl)carbamoyl)-1H-indol-5-yl)difluoromethyl)phosphonic Acid]
times less potent than SD-36 in STAT3 degradation (STAT3 protein [3]): 10 times and > 10 times | times less potent than SD-36 in STAT3 degradation (STAT3 protein [4]): 30 times

NC(=O)CC[C@H](NC(=O)[C@@H]1CC[C@@H]2CCN(C(=O)CCCCCC#Cc3cccc4c3CN(C3CCC(=O)NC3=O)C4=O)C[C@H](NC(=O)c3cc4cc(OP(=O)(O)O)ccc4[nH]3)C(=O)N21)C(=O)NC(c1ccccc1)c1ccccc1 (stereo partly drawn) [Compound 32, 2-(((5S,8S,10aR)-8-(((S)-5-Amino-1-(benzhydrylamino)-1,5-dioxopentan-2-yl)carbamoyl)-3-(8-(2-(2,6-dioxopiperidin-3-yl)-1-oxoisoindolin-4-yl)oct-7-ynoyl)-6-oxodecahydropyrrolo-[1,2-a][1,5]diazocin-5-yl)carbamoyl)-1H-indol-5-yl Dihydrogen Phosphate]
degradation of total STAT3 and pSTAT3^Y705 proteins (STAT3 protein [3]; Molm-16, concentrations up to 10 μM): fail to degrade | activity in inhibition of cell growth (Molm-16 cell line): very weak activity

C/C(=C\C(=O)N[C@H]1CN(C(=O)CCCCCC#Cc2cccc3c2CN(C2CCC(=O)NC2=O)C3=O)CC[C@H]2CC[C@@H](C(=O)N[C@@H](CCC(N)=O)C(=O)NC(c3ccccc3)c3ccccc3)N2C1=O)c1ccc(C(F)(F)P(=O)(O)O)cc1 (stereo partly drawn) [Compound 34, ((4-((E)-4-(((5S,8S,10aR)-8-(((S)-5-Amino-1-(benzhydrylamino)-1,5-dioxopentan-2-yl)carbamoyl)-3-(8-(2-(2,6-dioxopiperidin-3-yl)-1-oxoisoindolin-4-yl)oct-7-ynoyl)-6-oxodecahydropyrrolo[1,2-a][1,5]diazocin-5-yl)amino)-4-oxobut-2-en-2-yl)phenyl)difluoromethyl)phosphonic Acid]
times less potent than SD-36 in STAT3 degradation (STAT3 protein [3]): > 70 times | effect on the levels of STAT3 and pSTAT3^Y705 (STAT3 protein [4]; SU-DHL-1, concentrations up to 10 μM): fails to degrade | reducing the levels of STAT3 and pSTAT3^Y705 proteins (STAT3 protein [4]): ineffective
